Experimental data: ChEMBL document CHEMBL1156765, “Novel organic proteasome inhibitors identified by virtual and in vitro screening” (J Med Chem, 2010)
Each block holds one compound with its values, some of them ahead of it. Activity calls are given as the source filed them. The rule behind the calls is not given here.

Assays:
[1] = Inhibition of chymotrypsin-like activity of rabbit 20S proteasome at pH 8 after 15 mins; design: species or system Oryctolagus cuniculus
Procedure, shortened: (§1)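 Rabbit 20S proteasome held with inhibitor for 15 min at pH 8, 37 °C. The matching fluorogenic substrate was then added to read the remaining chymotrypsin-like, post-acid or trypsin-like activity. Results are reported as IC50, or as % inhibition at a single inhibitor concentration of 50 or 100 μM.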

Oryctolagus cuniculus [2] = species on record: Oryctolagus cuniculus; assay: Inhibition of post-acid activity of rabbit 20S proteasome at 50 uM at pH 8 after 15 mins; procedure, shortened: as §1
[3] = Inhibition of trypsin-like activity of rabbit 20S proteasome at pH 8 after 15 mins; design: species or system Oryctolagus cuniculus; procedure, shortened: as §1
[4] = Inhibition of post-acid activity of rabbit 20S proteasome at pH 8 after 15 mins; design: species or system Oryctolagus cuniculus; procedure, shortened: as §1
Oryctolagus cuniculus [5] = species on record: Oryctolagus cuniculus; assay: Inhibition of post-acid activity of rabbit 20S proteasome at 100 uM at pH 8 after 15 mins; procedure, shortened: as §1
Oryctolagus cuniculus [6] = species on record: Oryctolagus cuniculus; assay: Inhibition of trypsin-like activity of rabbit 20S proteasome at 100 uM at pH 8 after 15 mins; procedure, shortened: as §1
Oryctolagus cuniculus [7] = species on record: Oryctolagus cuniculus; assay: Inhibition of trypsin-like activity of rabbit 20S proteasome at 50 uM at pH 8 after 15 mins; procedure, shortened: as §1
HEK293 = assay: Cytotoxicity against human HEK293 cells after 48 hrs by XTT assay; assay type: functional, cell-based; conditions: HEK293, 48 h
[8] = target: T1, Calpain-1 catalytic subunit (Homo sapiens) (UniProt P07384); assay: Inhibition of cytosolic calpain 1 at 50 uM at pH 7.2
T1 sequence (whole entry): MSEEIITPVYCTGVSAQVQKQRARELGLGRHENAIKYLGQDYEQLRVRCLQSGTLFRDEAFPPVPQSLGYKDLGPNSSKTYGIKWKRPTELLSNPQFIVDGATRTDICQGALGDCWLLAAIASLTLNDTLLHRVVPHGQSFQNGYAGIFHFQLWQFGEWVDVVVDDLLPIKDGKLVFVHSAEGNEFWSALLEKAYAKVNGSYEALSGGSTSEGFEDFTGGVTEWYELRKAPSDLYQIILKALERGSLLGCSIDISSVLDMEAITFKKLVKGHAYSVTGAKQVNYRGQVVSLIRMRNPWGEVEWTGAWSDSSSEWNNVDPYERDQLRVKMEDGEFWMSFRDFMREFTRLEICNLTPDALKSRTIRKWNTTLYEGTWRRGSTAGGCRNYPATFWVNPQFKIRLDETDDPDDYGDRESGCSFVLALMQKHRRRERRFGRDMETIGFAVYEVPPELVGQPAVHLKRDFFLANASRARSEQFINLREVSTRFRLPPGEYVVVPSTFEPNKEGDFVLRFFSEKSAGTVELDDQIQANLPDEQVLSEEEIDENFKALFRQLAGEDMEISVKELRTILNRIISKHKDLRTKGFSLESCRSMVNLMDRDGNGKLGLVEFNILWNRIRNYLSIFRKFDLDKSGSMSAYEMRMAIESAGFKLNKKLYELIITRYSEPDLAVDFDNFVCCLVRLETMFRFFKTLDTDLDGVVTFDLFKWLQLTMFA

[9] = target: T1, Calpain-1 catalytic subunit (Homo sapiens); assay: Inhibition of cytosolic calpain 1 at 100 uM at pH 7.2
HeLa = assay: Cytotoxicity against human HeLa cells after 48 hrs by XTT assay; assay type: functional, cell-based
Oryctolagus cuniculus [10] = species on record: Oryctolagus cuniculus; assay: Inhibition of chymotrypsin-like activity of rabbit 20S proteasome at 50 uM at pH 8 after 15 mins; procedure, shortened: as §1
Oryctolagus cuniculus [11] = species on record: Oryctolagus cuniculus; assay: Inhibition of chymotrypsin-like activity of rabbit 20S proteasome at 100 uM at pH 8 after 15 mins; procedure, shortened: as §1

IC50 [1]: Not Active
inhibition (Oryctolagus cuniculus [5]): 45%
IC50 ([3]; read-out: IC50): 25.6 µM
SMILES: CCc1ccc(-c2cc(C(=O)Nc3ccc(S(=O)(=O)NC(C)=O)cc3)c3ccccc3n2)cc1

IC50 [1]: Not Active
inhibition (Oryctolagus cuniculus [2]): 54%
inhibition (Oryctolagus cuniculus [6]): 13%
SMILES: Cc1ccccc1C(=O)Nc1ccc(S(=O)(=O)NCc2ccccc2)cc1

IC50 [1]: Not Active
inhibition (Oryctolagus cuniculus [5]): 42%
inhibition (Oryctolagus cuniculus [7]): 45%
SMILES: CCOc1ccc(-c2cc(C(=O)Nc3ccc(S(=O)(=O)NC(C)=O)cc3)c3ccccc3n2)cc1

IC50 ([1]; read-out: IC50): 28.3 µM
inhibition (Oryctolagus cuniculus [2]): 29%
inhibition (Oryctolagus cuniculus [7]): 44%
SMILES: Cc1ccc(-c2nnc(Nc3cccc(O)c3)c3ccccc23)cc1S(=O)(=O)NC(C)(C)C
EC50 (HEK293): 10.4 µM

inhibition (Oryctolagus cuniculus [10]): 70.1%
IC50 [4]: Not Active
SMILES: O=C(Nc1ccc(S(=O)(=O)NCc2ccccc2)cc1)c1cc(-c2cccs2)nc2ccccc12

IC50 ([1]; read-out: IC50): 35.4 µM
IC50 ([4]; read-out: IC50): 14.8 µM
IC50 ([3]; read-out: IC50): 67.8 µM
SMILES: Cc1ccc(-c2nnc(Nc3cccc(O)c3)c3ccccc23)cc1S(=O)(=O)NC(C)(C)CO

inhibition (Oryctolagus cuniculus [11]): 87%
IC50 ([4]; read-out: IC50): > 25 µM
SMILES: CCN(CC)S(=O)(=O)c1ccc(NC(=O)c2ccc(C(C)(C)C)cc2)cc1

inhibition (Oryctolagus cuniculus [10]): 35%
IC50 ([4]; read-out: IC50): 39 µM
inhibition (Oryctolagus cuniculus [6]): 63%
SMILES: CCOC(=O)CNS(=O)(=O)c1cc(-c2nnc(Nc3cccc(O)c3)c3ccccc23)ccc1C
EC50 (HEK293): 13.9 µM

Further lines, the compound ahead of its results:

SMILES: CC(C)(C)c1ccc(OCC(=O)N2CCN(c3ccc([N+](=O)[O-])cc3)CC2)c(Br)c1
IC50 [1]: Not Active
inhibition (Oryctolagus cuniculus [2]): 49%
IC50 [3]: Not Active

SMILES: COc1ccc(NC(=O)C23CC4CC(C2)CC(C(=O)Nc2ccc(OC)cc2)(C4)C3)cc1
IC50 ([1]; read-out: IC50): 11.7 µM
IC50 ([4]; read-out: IC50): 12.4 µM

SMILES: COc1ccc(N2CCN(C(=S)Nc3ccc([N+](=O)[O-])cc3)CC2)cc1
IC50 ([1]; read-out: IC50): 10.8 µM
IC50 ([4]; read-out: IC50): 9 µM
EC50 (HEK293): 50 µM

SMILES: C=CCN(CC=C)S(=O)(=O)c1ccc(NC(=O)c2ccc(C(C)(C)C)cc2)cc1
IC50 ([1]; read-out: IC50): 1.9 µM
IC50 ([4]; read-out: IC50): 10 µM
IC50 ([3]; read-out: IC50): 4.5 µM
Activity [8]: inactive
Activity [9]: inactive
EC50 (HeLa): 12.3 µM
EC50 (HEK293): 9.7 µM

SMILES: Cc1ccc(-c2nnc(Nc3ccccc3)c3ccccc23)cc1S(=O)(=O)NCC1CCCO1 (stereo not drawn)
IC50 [1]: Not Active
inhibition (Oryctolagus cuniculus [2]): 52%

SMILES: CC(=O)NS(=O)(=O)c1ccc(NC(=O)c2cc(-c3ccc(Cl)s3)nc3ccccc23)cc1
EC50 (HeLa): 100 µM
EC50 (HEK293): 75 µM

SMILES: COc1ccc(N2CCN(C(=O)COc3ccc(C(C)(C)C)cc3)CC2)c([N+](=O)[O-])c1
inhibition (Oryctolagus cuniculus [10]): 40%
IC50 [4]: Not Active

SMILES: COc1ccc(NC(=O)C23CC4CC(C2)CC(c2ccc(C)cc2)(C4)C3)cc1
IC50 ([1]; read-out: IC50): 26.2 µM
IC50 ([4]; read-out: IC50): 50 µM

SMILES: CC(C)(C)c1ccc(/C=C/C(=O)N2CCN(c3ccc([N+](=O)[O-])cc3)CC2)cc1
IC50 [1]: Not Active
inhibition (Oryctolagus cuniculus [2]): 52%
IC50 [3]: Not Active

SMILES: CC(C)(C)c1ccc(C(=O)Nc2ccc(S(=O)(=O)N3CCCCCC3)cc2)cc1
IC50 ([1]; read-out: IC50): > 50 µM
inhibition (Oryctolagus cuniculus [5]): 63%

SMILES: CCCN(CCC)S(=O)(=O)c1ccc(NC(=O)c2ccc(C(C)(C)C)cc2)cc1
IC50 ([1]; read-out: IC50): 18.9 µM
IC50 ([4]; read-out: IC50): 8 µM
Activity [8]: inactive
Activity [9]: inactive
EC50 (HeLa): 9 µM
EC50 (HEK293): < 5 µM
